20 compounds from ChEMBL document CHEMBL1148785, “Second generation tetrahydroquinoline-based protein farnesyltransferase inhibitors as antimalarials” (J Med Chem, 2007) can be followed below.

In test [1] the target is Protein farnesyltransferase (Rattus norvegicus). Description: Inhibition of protein farnesyltransferase.
Test [2] has as its system Plasmodium falciparum. The test can be described thus: Antimalarial activity against Plasmodium falciparum K1. The class given is functional. As to conditions: Plasmodium falciparum, K1; read-out: ED50 (the source's name). The method in brief:
(§1)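 Asynchronous culture in type A+ erythrocytes at 0.5% parasitemia and 0.5% hematocrit, grown in RPMI-1640 with 20% heat-inactivated human A+ plasma. Compound was serially diluted from a top final 5 µM, with DMSO vehicle as 100% growth. Plates ran 48 h at 37 °C under 5% CO2/5% O2/90% N2, then [3H]-hypoxanthine (0.3 µCi) for 24 h. Filter-harvested counts were corrected for the uninfected-RBC background. ED50 by linear regression; duplicates averaged.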

Test [3] deals with Plasmodium falciparum. The test can be described thus: Inhibition of Plasmodium falciparum protein farnesyltransferase at 50 nM by scintillation proximity assay.
Test [4] deals with Plasmodium falciparum. The test can be described thus: Inhibition of Plasmodium falciparum protein farnesyltransferase at 5 nM by scintillation proximity assay. (SPA uses beads or plates that emit light when radiolabelled molecules are held near them.)
Test [5] deals with Plasmodium falciparum. The test can be described thus: Inhibition of Plasmodium falciparum protein farnesyltransferase at 0.5 nM by scintillation proximity assay.
The nature of test [6]: Inhibition of Plasmodium falciparum protein farnesyltransferase by scintillation proximity assay.
Test [7] relates to Plasmodium falciparum. The test can be described thus: Antimalarial activity against Plasmodium falciparum 3D7. The class given is functional. The following applies: Plasmodium falciparum, 3D7; read-out: ED50 (the source's name). The method in brief:
as §1

The term IC50 denotes the concentration that gives 50% inhibition. Lower therefore signals greater potency in that assay. The term inhibition denotes the share of the control response that was lost under treatment. Read a low inhibition as little suppression. As for `CCOC(=O)N1CCC(CN(C2Cc3cc(C#N)ccc3N(Cc3cncn3C)C2)S(=O)(=O)c2ccccn2)CC1` (configuration not stated), the IC50 was determined as 5.5 nM in test [1] and 0.5 nM in test [6]. The results for the EC50 in test [2] and in test [7] were 40 nM and 55 nM, respectively. Further, the values for the inhibition in test [3], in test [4] and in test [5] were 100%, 46% and 95%, respectively.
For `COCCCN(C1Cc2cc(C#N)ccc2N(Cc2cncn2C)C1)S(=O)(=O)c1cn(C)cn1` (configuration not stated), half-maximal inhibition in test [1] (IC50) was put at 7.5 nM. In addition, the results for the EC50 in test [2] and in test [7] were 50 nM and 75 nM, respectively. Also, the inhibition turned out to be 99% in test [3], 92% in test [4] and 25% in test [5].
Turning to `Cn1cnc(S(=O)(=O)N(Cc2ccc3ccccc3c2Br)C2Cc3cc(C#N)ccc3N(Cc3cncn3C)C2)c1` (configuration not stated), inhibition in test [1] was half-maximal at 1000 nM (IC50). Further, the EC50 in test [2] turned out to be 4500 nM; in test [7], 3000 nM. The inhibition in test [3] came out at 69%; in test [4], 9%; in test [5], 0%.
In turn, `Cn1cncc1CN1CC(N(Cc2cc3nsnc3cc2Cl)S(=O)(=O)c2ccccn2)Cc2cc(C#N)ccc21` (configuration not stated) yielded an IC50 in test [1] of 10 nM. The EC50 in test [2] and in test [7] was 3000 nM each time. Further, the values for the inhibition in test [3] and in test [4] were 53% and 4%, respectively.
Regarding `Cn1cnc(S(=O)(=O)N(CC2CCNCC2)C2Cc3cc(C#N)ccc3N(Cc3cncn3C)C2)c1` (configuration not stated), in test [1], the IC50 turned out to be 105 nM. For the same compound, the EC50 in test [2] and in test [7] was over 5000 nM in each case. For the same compound, the inhibition amounted to 65% in test [3], 6% in test [4] and 0% in test [5].
Compound `Cc1ccccc1CN(C1Cc2cc(C#N)ccc2N(Cc2cncn2C)C1)S(=O)(=O)c1cn(C)cn1` (configuration not stated) came in with a 50% inhibitory concentration (IC50) in test [1] of 3.4 nM. Further, the EC50 in test [2] is 20 nM; in test [7], 55 nM. Moreover, the inhibition was found to be 100% in test [3], 95% in test [4] and 34% in test [5].
In the case of `Cn1cncc1CN1CC(N(CCn2cccc2)S(=O)(=O)c2ccccn2)Cc2cc(C#N)ccc21` (configuration not stated), it took 1.7 nM to reach half-maximal inhibition in test [1] (IC50). Besides, the figures for the EC50 in test [2] and in test [7] were 10 nM and 17 nM, respectively. Moreover, the inhibition in test [3] was 99%; in test [4], 96%; in test [5] it was 74%.
As for `CC(C)COC(=O)N1CCC(CN(C2Cc3cc(C#N)ccc3N(Cc3cncn3C)C2)S(=O)(=O)c2ccccn2)CC1` (configuration not stated), the values for the half-inhibitory concentration (IC50) in test [1] and in test [6] were 25 nM and 1.4 nM, respectively. Moreover, the EC50 in test [2] and in test [7] was 62 nM throughout. Also, the inhibition amounted to 100% in test [3], 12% in test [4] and 88% in test [5].
Take `Cn1cncc1CN1CC(N(CC2CCN(C(=O)c3ccccc3)CC2)S(=O)(=O)c2ccccn2)Cc2cc(C#N)ccc21` (configuration not stated): the figures for the IC50 in test [1] and in test [6] were 16 nM and 7 nM, respectively. Further, the EC50 in test [2] is 330 nM; in test [7] it was 150 nM. Moreover, the inhibition amounted to 94% in test [3], 20% in test [4] and 63% in test [5].
With `Cn1cnc(S(=O)(=O)N(Cc2ccc(-n3cccn3)cc2)C2Cc3cc(C#N)ccc3N(Cc3cncn3C)C2)c1` (configuration not stated), the IC50 came out at 2.6 nM in test [1] and 0.5 nM in test [6]. The EC50 was found to be 38 nM in test [2] and 42 nM in test [7]. The inhibition in test [3] worked out at 98%; in test [4], 98%; in test [5], 56%.
In test [1], `Cn1cncc1CN1CC(N(Cc2ccccn2)S(=O)(=O)c2ccccn2)Cc2cc(C#N)ccc21` (configuration not stated) had an IC50 of 3.8 nM. Further, the EC50 in test [2] was 100 nM; in test [7], 51 nM. In addition, the inhibition in test [3] stood at 100%; in test [4] it was 93%; in test [5] it was 4%.
As to `Cn1cncc1CN1CC(N(Cc2ccc3ccccc3c2Br)S(=O)(=O)c2ccccn2)Cc2cc(C#N)ccc21` (configuration not stated), the half-inhibitory concentration (IC50) in test [1] stood at 440 nM. Moreover, the values for the inhibition in test [3] and in test [4] were 55% and 13%, respectively.
The compound `Cn1cnc(S(=O)(=O)N(Cc2ccc(C(=O)O)cc2)C2Cc3cc(C#N)ccc3N(Cc3cncn3C)C2)c1` (configuration not stated) showed an IC50 in test [1] of 4.8 nM. For the same compound, the EC50 in test [2] and in test [7] was over 5000 nM throughout. The inhibition in test [3] stood at 66%; in test [4], 19%; in test [5] it was 0%.
Take `Cn1cncc1CN1CC(N(CC2CCN(C(=O)OC(C)(C)C)CC2)S(=O)(=O)c2ccccn2)Cc2cc(C#N)ccc21` (configuration not stated): the IC50 in test [1] is 7 nM. Also, the EC50 in test [2] is 180 nM. Further, the inhibition in test [3] turned out to be 100%; in test [4], 89%; in test [5], 19%.
Take `Cn1cncc1CN1CC(N(CC(=O)NC(C)(C)C)S(=O)(=O)c2nccn2C)Cc2cc(C#N)ccc21` (configuration not stated): the 50% inhibitory concentration (IC50) in test [1] is 5 nM; in test [6], 8 nM. The values for the EC50 in test [2] and in test [7] were 3100 nM and 750 nM, respectively. The inhibition in test [3] was 80%; in test [4] it was 27%; in test [5], 2%.
Consider `Cc1onc(-c2ccccc2)c1CN(C1Cc2cc(C#N)ccc2N(Cc2cncn2C)C1)S(=O)(=O)c1ccccn1` (configuration not stated), for which, in test [1], the midpoint of inhibition, the IC50, lay at 3 nM. For the same compound, the EC50 in test [2] is 56 nM; in test [7], 45 nM. Besides, the inhibition stood at 100% in test [3], 93% in test [4] and 42% in test [5].
`CCNC(=O)N1CCC(CN(C2Cc3cc(C#N)ccc3N(Cc3cncn3C)C2)S(=O)(=O)c2ccccn2)CC1` (configuration not stated): the figures for the EC50 in test [2] and in test [7] were 65 nM and 67 nM, respectively. Further, the inhibition in test [3] is 98%; in test [4] it was 60%; in test [5], 95%. Further, in test [6], the IC50 came to 0.65 nM.
As for `Cn1cncc1CN1CC(N(CC2CCN(C(=O)CC(C)(C)C)CC2)S(=O)(=O)c2ccccn2)Cc2cc(C#N)ccc21` (configuration not stated), the values for the IC50 in test [1] and in test [6] were 7.8 nM and 0.6 nM, respectively. Also, the EC50 in test [2] turned out to be 76 nM; in test [7] it was 20 nM. The inhibition worked out at 96% in test [3], 36% in test [4] and 88% in test [5].
For `CC(C)C(=O)N1CCC(CN(C2Cc3cc(C#N)ccc3N(Cc3cncn3C)C2)S(=O)(=O)c2ccccn2)CC1` (configuration not stated), the EC50 was 13 nM in test [2] and 18 nM in test [7]. The figures for the inhibition in test [3], in test [4] and in test [5] were 98%, 24% and 91%, respectively. The same compound showed a half-inhibitory concentration (IC50) in test [6] of 0.6 nM.
As to `CCCC(=O)N1CCC(CN(C2Cc3cc(C#N)ccc3N(Cc3cncn3C)C2)S(=O)(=O)c2ccccn2)CC1` (configuration not stated), the half-maximal inhibitory concentration (IC50) in test [1] came out at 6.5 nM; in test [6] it was 3 nM. Further, the EC50 stood at 690 nM in test [2] and 80 nM in test [7]. For the same compound, the inhibition in test [3] is 95%; in test [4], 12%; in test [5], 63%.
